Compound activity as filed in PubChem.
APJ antagonist – APJ receptor antagonism | P35414 | CHO-K1 APJ beta-arrestin complementation, luminescence | inhibition, % at 20 µM | 330,000 compounds, 0.32% hits;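 active = inhibition above about 40% at 20 µM, limit read from the data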;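 note: cells challenged with 10 nM apelin-13 agonist together with compound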
CCR6 antagonist – antagonists of human CCR6 receptor; inhibition, % at 20 µM; 340,000 compounds, 0.49% hits; P51684; CHO-K1 CCR6 PathHunter beta-arrestin, luminescence, CCL20-stimulated;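 active = compounds whose inhibition of the agonist-driven luminescence signal at 20 µM reaches about 50%, limit read from the data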;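 note: cells stimulated with CCL20 at 14 nM final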
EBI2 antag – antagonists of human EBI2 receptor; P32249; EBI2 beta-arrestin recruitment, luminescence, 7a,25-OHC stimulated; inhibition, % at 5 µM; 360,000 compounds, 0.81% hits; AID 651636; in the data active = inhibition above about 38%;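 note: enzyme fragment complementation signal reports receptor beta-arrestin coupling in cells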
Target sequence (P32249 whole entry, looked up, the tested form may be a part): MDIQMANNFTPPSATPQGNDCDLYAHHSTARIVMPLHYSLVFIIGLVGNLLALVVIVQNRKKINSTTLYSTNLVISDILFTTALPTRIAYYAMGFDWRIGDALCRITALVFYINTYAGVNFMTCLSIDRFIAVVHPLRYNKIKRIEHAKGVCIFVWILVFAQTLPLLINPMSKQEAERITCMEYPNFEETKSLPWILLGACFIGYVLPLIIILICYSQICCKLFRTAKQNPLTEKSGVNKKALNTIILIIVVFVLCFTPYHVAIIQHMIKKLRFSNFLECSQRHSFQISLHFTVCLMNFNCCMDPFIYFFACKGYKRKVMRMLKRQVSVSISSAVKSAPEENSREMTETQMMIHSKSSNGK
APJ ag – agonists of human APJ apelin receptor | P35414 | CHO-K1 APJ PathHunter beta-arrestin, luminescence; 0% DMSO wells, 100% apelin | activation, % at 20 µM | 330,000 compounds, 0.11% hits;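 active = activation more than six SD over the plate average, tested at 20 µM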
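Assay system: CHO-K1 APJ beta-arrestin complementation cell line / Compound: single test compound dose, 20 µM final, 1% DMSO / Times: overnight seeding, 90 min compound at 25 °C, 1 h detection / Technique: beta-gal luminescence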
CXCR6 block – inhibitors of human CXCR6 receptor; O00574; CHO-K1 PathHunter CXCR6 beta-arrestin, luminescence; inhibition, % at 20 µM; 360,000 compounds, 0.36% hits; AID 602244; in the data active = inhibition above about 34%, passing the limit was not always enough;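 note: antagonist mode with CXCL16 agonist at 10 nM final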
A number is an active result. The list is not random: actives were taken first. Their share in the collection is about 1.5%.

CCOC(=O)c1cnn(-c2nc(-c3ccccc3)cs2)c1C(F)(F)F was read as APJ antagonist inactive, CCR6 antagonist inactive and APJ ag inactive.
COc1ccc(N2CC(C(=O)N/N=C/c3cc([N+](=O)[O-])ccc3O)CC2=O)cc1 (stereo not drawn) was read as APJ antagonist inactive, CCR6 antagonist 56, EBI2 antag inactive, APJ ag inactive and CXCR6 block inactive.
For N#CC1=C(N)C(C#N)(C#N)C(c2ccncc2)C2CN(C(=O)OCc3ccccc3)CC=C12 (stereo not drawn) the results were APJ antagonist inactive, CCR6 antagonist 56, EBI2 antag inactive, APJ ag inactive and CXCR6 block inactive.
For COc1ccc2c(c1)C(C)=CC(C)(C)N2S(=O)(=O)c1ccc(NC(C)=O)cc1 the results were APJ antagonist inactive, CCR6 antagonist inactive, EBI2 antag inactive, APJ ag inactive and CXCR6 block inactive.
For Cc1ccc(S(=O)(=O)CCC(=O)c2cccc([N+](=O)[O-])c2)cc1 the results were APJ antagonist inactive, CCR6 antagonist 59, EBI2 antag inactive, APJ ag inactive and CXCR6 block inactive.
O=C(NC(=S)Nc1ccccc1C(=O)O)c1cncc(Br)c1 was read as APJ antagonist inactive, CCR6 antagonist inactive, EBI2 antag inactive, APJ ag inactive and CXCR6 block inactive.
For CC(C)C(=O)N1CCC2(CC1)Oc1ccc(F)cc1C(=O)C21CC(c2cccnc2)=NO1 (stereo not drawn) the results were APJ antagonist inactive and APJ ag inactive.
Screening N#Cc1ccc(Oc2ccc(S(=O)(=O)N3CCOCC3)cn2)cc1 returned APJ antagonist inactive, CCR6 antagonist inactive, EBI2 antag inactive, APJ ag inactive and CXCR6 block inactive.
Screening Cc1cccc(C)c1NC(=O)c1nc(S(=O)(=O)Cc2ccccc2)ncc1Cl returned APJ antagonist inactive, CCR6 antagonist 55, EBI2 antag inactive, APJ ag inactive and CXCR6 block 54.
`CC(=O)Nc1cc([N+](=O)[O-])ccc1OCc1ccccc1` gave CCR6 antagonist inactive, EBI2 antag inactive and CXCR6 block inactive.
COC(=O)c1cc(=O)n(Cc2ccc3c(c2)OCO3)c(=Nc2ccc(F)c(Cl)c2)s1 was read as APJ antagonist inactive, CCR6 antagonist inactive, EBI2 antag 64, APJ ag inactive and CXCR6 block inactive.
For COc1ccc(C(=O)C2CCN(C(=O)c3ccc(F)cc3)CC2)cc1 the results were APJ antagonist inactive, CCR6 antagonist inactive, EBI2 antag inactive, APJ ag inactive and CXCR6 block inactive.
Screening Cc1[nH]n(-c2ccccc2)c(=O)c1/C=N/N1C(=O)c2cccc3cccc(c23)C1=O returned APJ antagonist inactive, CCR6 antagonist 74, EBI2 antag inactive, APJ ag inactive and CXCR6 block 52.
Screening COc1ccc(NC(=O)CC2C(=O)N(c3ccc(OC)cc3)C(=S)N2NC(=O)c2cccc(F)c2)cc1 (stereo not drawn) returned APJ antagonist inactive, CCR6 antagonist inactive, EBI2 antag inactive, APJ ag inactive and CXCR6 block inactive.
Screening CC(Oc1ccccc1)C(=O)N1CCC2(CC1)Oc1ccc(F)cc1C(=O)C21CC(c2ccccc2)=NO1 (stereo not drawn) returned APJ antagonist inactive, CCR6 antagonist inactive, EBI2 antag 50, APJ ag inactive and CXCR6 block inactive.
O=[N+]([O-])c1ccc(O)c(/C=N/Nc2ccccn2)c1 was read as CCR6 antagonist 61, EBI2 antag 64 and CXCR6 block inactive.
CN(C)c1ccc(Cc2cc3c(O)ccc(O)c3cc(Cc3ccc(N(C)C)cc3)c2=O)cc1 was read as EBI2 antag inactive and CXCR6 block 34.
For Cc1[nH]n(-c2ccccc2)c(=O)c1C=Nc1cccc2cccnc12 the results were APJ antagonist 94, CCR6 antagonist 52, EBI2 antag 96, APJ ag inactive and CXCR6 block 54.
For COc1cc2nc(Cl)nc(N3CCN(C)CC3)c2cc1OC the results were APJ antagonist inactive and APJ ag inactive.
Screening O=C(CSc1ncccn1)Nc1ccc2c(c1)CCC2 returned APJ antagonist inactive, CCR6 antagonist inactive, EBI2 antag inactive, APJ ag inactive and CXCR6 block inactive.
O=C(N/N=C/c1cc([N+](=O)[O-])ccc1O)c1cc(-c2ccccc2)nc2ccccc12 was read as APJ antagonist inactive, CCR6 antagonist inactive, EBI2 antag inactive, APJ ag inactive and CXCR6 block inactive.
Screening Cc1c(C(=O)N2CCN(C/C=C/c3ccccc3)CC2)oc2c(F)cccc12 returned APJ antagonist inactive, CCR6 antagonist inactive, EBI2 antag inactive, APJ ag inactive and CXCR6 block inactive.
Screening C=C1CC(COc2ccc3c(C)c(Cl)c(=O)oc3c2)(c2ccccc2)OC1=O (stereo not drawn) returned CCR6 antagonist inactive, EBI2 antag 56 and CXCR6 block 37.
Screening Cc1ccc(C2C(C(N)=S)=C(N)OC3=C2C(=O)CC(C)(C)C3)cc1 (stereo not drawn) returned APJ antagonist inactive, CCR6 antagonist inactive, EBI2 antag inactive, APJ ag inactive and CXCR6 block inactive.
For Cc1ccc(C(=O)/C=C/C(=O)c2ccc(C)cc2)cc1 the results were APJ antagonist inactive, CCR6 antagonist 100, EBI2 antag inactive, APJ ag inactive and CXCR6 block 92.
O=C(Nc1ccccc1N1CCOCC1)c1ccc(Br)o1 was read as APJ antagonist inactive, CCR6 antagonist 51, EBI2 antag inactive, APJ ag inactive and CXCR6 block inactive.
C=CCN1C=CC(=O)[C@@H](O)[C@H]1c1ccccc1Br was read as CCR6 antagonist inactive, EBI2 antag inactive and CXCR6 block inactive.
Cc1cc(C(=O)N/N=C/c2cc([N+](=O)[O-])ccc2O)c2ccccc2n1 was read as APJ antagonist inactive, CCR6 antagonist inactive, EBI2 antag 49, APJ ag inactive and CXCR6 block inactive.
CCOc1ccc(C(=O)NC(=S)Nc2ccc(N3CCC(C)CC3)cc2)cc1[N+](=O)[O-] was read as CCR6 antagonist 53, EBI2 antag inactive and CXCR6 block inactive.
For O=[N+]([O-])c1ccc(/C=N/N=C/c2ccc([N+](=O)[O-])o2)o1 the results were CCR6 antagonist 61, EBI2 antag inactive and CXCR6 block inactive.
`NS(=O)(=O)c1cc(C(=O)OCC(=O)c2ccccc2)c(Cl)cc1Cl` gave APJ antagonist inactive, CCR6 antagonist inactive, EBI2 antag inactive, APJ ag inactive and CXCR6 block inactive.
`CC(C)(C)N(Cc1ccccc1)C(=O)CSc1nnc(CNc2ccc(F)cc2)o1` gave APJ antagonist inactive, CCR6 antagonist inactive, EBI2 antag 47, APJ ag inactive and CXCR6 block inactive.
Screening Cc1c(N/N=C(\C#N)C(=O)c2ccccc2)c(=O)n(-c2ccccc2)n1C returned CCR6 antagonist 63, EBI2 antag inactive and CXCR6 block inactive.
CN(Cc1ccccc1)S(=O)(=O)c1ccc(NC(=S)NC(=O)C2CCCCC2)cc1 was read as APJ antagonist inactive, CCR6 antagonist 51, EBI2 antag inactive, APJ ag inactive and CXCR6 block inactive.
`COc1ccc2c(c1)c1ccc3c(c1n2C)C(=O)C=CC3=O` gave APJ antagonist 44, CCR6 antagonist 106, EBI2 antag inactive, APJ ag inactive and CXCR6 block 79.
